# Reference: ChEMBL document CHEMBL1155066, “Discovery of selective and nonpeptidic cathepsin S inhibitors” (Bioorg Med Chem Lett, 2008)
# The source made the active and inactive calls. The calls are words filed in the database; no cut-off is given here.
# Columns and labels:
# [1] = molecular target: Cathepsin S (Homo sapiens, UniProt P25774); assay: Inhibition of human recombinant cathepsin S by fluorescence assay
# Summary of the method: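 Recombinant human Cat S, fluorometric readout using Z-Leu-Leu-Arg-AMC substrate; IC50 reported.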
# [2] = molecular target: T1, Cathepsin K (Homo sapiens, UniProt P43235); assay: Inhibition of human recombinant cathepsin K by fluorescence assay
# T1 sequence (P43235 whole entry): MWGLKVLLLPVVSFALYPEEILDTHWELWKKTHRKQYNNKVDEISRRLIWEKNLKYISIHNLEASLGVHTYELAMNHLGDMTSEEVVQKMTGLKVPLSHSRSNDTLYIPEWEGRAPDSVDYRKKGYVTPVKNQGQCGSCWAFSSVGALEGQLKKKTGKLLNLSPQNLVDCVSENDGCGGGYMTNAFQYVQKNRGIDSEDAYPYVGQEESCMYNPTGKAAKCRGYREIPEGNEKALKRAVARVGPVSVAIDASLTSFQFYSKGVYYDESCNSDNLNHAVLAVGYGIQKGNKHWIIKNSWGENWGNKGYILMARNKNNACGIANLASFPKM
# Summary of the method: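 Fluorometric assay with recombinant human Cat K; Z-Phe-Arg-AMC substrate; IC50 determined.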
# [3] = molecular target: Procathepsin L (Homo sapiens, UniProt P07711); assay: Inhibition of human recombinant cathepsin L by fluorescence assay
# Summary of the method: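 Recombinant human Cat L measured fluorometrically with Z-Phe-Arg-AMC as substrate; IC50 reported.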
# [4] = molecular target: Cathepsin S (Mus musculus) (UniProt O70370); assay: Inhibition of cathepsin S in mouse splenocytes assessed as MHC2 associated invariant chain degradation at 1 uM; assay type: cell-based
# Summary of the method: (§1)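 Cellular secondary assay in mouse splenocytes; degradation of MHC class II associated invariant chain monitored after compound exposure at a single concentration.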
# [5] = Plasma clearance in Sprague-Dawley rat at 1.6 mg/kg, iv or 4.0 mg/kg, po; assay type: ADME, organism-based
# [6] = Half life in Sprague-Dawley rat at 1.6 mg/kg, iv; assay type: ADME, organism-based; set-up: dose 1.6 mg/kg, route intravenous; details: in vivo
# [7] = Cmax in Sprague-Dawley rat at 1.0 mg/kg, po; assay type: ADME, organism-based; set-up: dose 1 mg/kg, route oral; details: in vivo
# [8] = AUC in Sprague-Dawley rat at 1.0 mg/kg, po; assay type: ADME, organism-based; set-up: dose 1 mg/kg, route oral; details: plasma
# [9] = Oral bioavailability in Sprague-Dawley rat at 4.0 mg/kg, po; assay type: ADME, organism-based; details: in vivo
# [10] = molecular target: Cathepsin S (Mus musculus) (UniProt O70370); assay: Inhibition of cathepsin S in mouse splenocytes assessed as MHC2 associated invariant chain degradation at 10 uM; assay type: cell-based; summary of the method: as §1
# [11] = Plasma clearance in Sprague-Dawley rat at 1.0 mg/kg, iv or 3.0 mg/kg, po; assay type: ADME, organism-based
# [12] = Half life in Sprague-Dawley rat at 1.0 mg/kg, iv; assay type: ADME, organism-based; set-up: dose 1 mg/kg, route intravenous; details: in vivo
# [13] = Oral bioavailability in Sprague-Dawley rat at 3.0mg/kg, po; assay type: ADME, organism-based; details: in vivo, 3 mg/kg
# Procathepsin L, sequence (P07711 whole entry): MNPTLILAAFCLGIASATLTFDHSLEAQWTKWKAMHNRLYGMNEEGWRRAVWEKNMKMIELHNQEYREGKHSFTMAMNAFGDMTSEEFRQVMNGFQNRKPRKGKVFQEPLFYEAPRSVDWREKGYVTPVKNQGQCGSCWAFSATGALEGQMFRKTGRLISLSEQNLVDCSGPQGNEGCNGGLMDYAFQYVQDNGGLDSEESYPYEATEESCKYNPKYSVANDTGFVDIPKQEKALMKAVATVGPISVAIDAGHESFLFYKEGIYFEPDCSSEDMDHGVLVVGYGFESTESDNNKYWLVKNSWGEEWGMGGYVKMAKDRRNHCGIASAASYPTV
# Cathepsin S, sequence (P25774 whole entry): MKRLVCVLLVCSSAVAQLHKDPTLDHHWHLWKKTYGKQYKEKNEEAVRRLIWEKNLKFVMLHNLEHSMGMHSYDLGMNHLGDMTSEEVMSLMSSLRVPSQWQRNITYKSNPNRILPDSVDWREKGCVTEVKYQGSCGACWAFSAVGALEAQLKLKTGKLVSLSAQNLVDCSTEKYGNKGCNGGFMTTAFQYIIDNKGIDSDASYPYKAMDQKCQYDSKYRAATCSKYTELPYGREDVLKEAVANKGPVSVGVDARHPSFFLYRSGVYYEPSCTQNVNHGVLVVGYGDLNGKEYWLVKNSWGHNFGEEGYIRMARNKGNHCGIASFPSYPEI
IC50 [1] [nM],IC50 [2] [nM],IC50 [3] [nM],Structure (SMILES),other results
33,> 1000,840,N#Cc1ncc2cc(Cc3ccc(Cl)cc3)n(CCC3CCCCCC3)c2n1,
52,> 1000,> 1000,CN(Cc1cc2cnc(C#N)nc2n1CCC1CCCCC1)c1ccccc1,
110,280,> 1000,COc1ccc(Cc2cc3cnc(C#N)nc3n2CCC2CCCCC2)cc1,
150,> 1000,> 1000,N#Cc1ncc2cc(Cc3ccc(Cl)cc3)n(CCCC3CCCCC3)c2n1,
,,,CC(C)C[C@@H](NC(=O)N1CCOCC1)C(=O)N[C@@H](/C=C/S(=O)(=O)c1ccccc1)CCc1ccccc1,Activity [4]: Active
2,280,> 1000,N#Cc1ncc2cc(COc3ccc(C(N)=O)cc3)n(CCC3CCCCC3)c2n1,clearance [5]: 83.3 mL/min/kg; half-life [6]: 0.7 h; Cmax [7]: 25 nM; AUC [8]: 0.108 µM·h; bioavailability [9]: 21%
190,> 1000,40,N#Cc1ncc2cc(Cc3ccc(Cl)cc3)n(CCc3cccc(Cl)c3)c2n1,
320,100,> 1000,CC(C)(C)CCCn1c(Cc2ccc(Cl)cc2)cc2cnc(C#N)nc21,
6,> 5000,> 5000,N#Cc1ncc2cc(COc3cccc(CCC(=O)O)c3)n(CCC3CCCCC3)c2n1,Activity [10]: inactive
8,> 1000,> 1000,CC(=O)Nc1ccc(OCc2cc3cnc(C#N)nc3n2CCC2CCCCC2)cc1,
9,> 1500,> 4000,CC(=O)N1CCN(c2ccc(OCc3cc4cnc(C#N)nc4n3CCC3CCCCC3)cc2)CC1,Cmax [7]: 34 nM; AUC [8]: 0.242 µM·h; clearance [11]: 66.7 mL/min/kg; half-life [12]: 1.2 h; bioavailability [13]: 47%; Activity [4]: Active
99,> 1000,> 1000,N#Cc1ncc2cc(Cc3ccc(Cl)cc3)n(CCC3CCCCCCC3)c2n1,
7,17,260,N#Cc1ncc2cc(Cc3ccc(Cl)cc3)n(CCC3CCCC3)c2n1,
19,> 1000,86,N#Cc1ncc2cc(Cc3ccc(Cl)cc3)n(CCc3ccc(Cl)cc3)c2n1,
> 1000,> 1000,> 1000,N#Cc1ncc2cc(Cc3ccc(Cl)cc3)n(CCN3CCCCC3)c2n1,
140,,> 1000,N#Cc1ncc2cc(CC3CCCCC3)n(CCC3CCCCC3)c2n1,

IC50 [1] [nM],IC50 [2] [nM],IC50 [3] [nM],Structure (SMILES),other results
110,6,370,N#Cc1ncc2cc(Cc3ccc(Cl)cc3)n(CC3CCCCC3)c2n1,
12,> 1500,> 4000,CCC(=O)Nc1ccc(OCc2cc3cnc(C#N)nc3n2CCC2CCCCC2)cc1,
2,< 1,18,CC(C)(C)CCn1c(Cc2ccc(Cl)cc2)cc2cnc(C#N)nc21,Activity [4]: Active
64,100,23,N#Cc1ncc2cc(Cc3ccc(Cl)cc3)n(CCc3ccccc3)c2n1,
10,> 1000,> 1000,N#Cc1ncc2cc(COc3ccccc3)n(CCC3CCCCC3)c2n1,
21,220,320,N#Cc1ncc2cc(Cc3ccc(Cl)cc3)n(CCC3CCCCC3)c2n1,
11,250,790,N#Cc1ncc2cc(COc3ccccn3)n(CCC3CCCCC3)c2n1,
15,> 1000,> 1000,CC(=O)N1CCC(c2ccc(OCc3cc4cnc(C#N)nc4n3CCC3CCCCC3)cc2)CC1,Cmax [7]: 17 nM; AUC [8]: 0.103 µM·h; clearance [11]: 88.3 mL/min/kg; half-life [12]: 1.3 h; bioavailability [13]: 25%
,< 1,96,CC(C)(C)Cn1c(Cc2ccc(Cl)cc2)cc2cnc(C#N)nc21,
440,,,N#Cc1ncc2cc(Cc3cccc4ccccc34)n(CCC3CCCCC3)c2n1,
16,> 2000,> 2000,N#Cc1ncc2cc(COc3ccc(C(=O)O)cc3)n(CCC3CCCCC3)c2n1,Activity [10]: inactive
6,480,> 1000,N#Cc1ncc2cc(CSc3ccncc3)n(CCC3CCCCC3)c2n1,
13,> 1000,> 1000,CC(=O)N1CC=C(c2ccc(OCc3cc4cnc(C#N)nc4n3CCC3CCCCC3)cc2)CC1,Cmax [7]: 43 nM; AUC [8]: 0.346 µM·h; clearance [11]: 41.7 mL/min/kg; half-life [12]: 1.4 h; bioavailability [13]: 38%
7,390,> 1000,N#Cc1ncc2cc(COc3cccc(C(N)=O)c3)n(CCC3CCCCC3)c2n1,
24,> 1000,> 1000,N#Cc1ncc2cc(CNc3ccccc3)n(CCC3CCCCC3)c2n1,
